Measurements reported in ChEMBL document CHEMBL3272050, “Prostaglandin prodrugs. 5.1 Prostaglandin E2 ethylene ketal” (J Med Chem, 1977).
Values belong to the compound of their own block, whether it stands above or below them. Calls of active or inactive are those of the source. The calls are words filed in the database; no cut-off is given here.

How the values were obtained:
[1] = Chemical stability of the compound assessed as formation of prostaglandin A2 at pH 2.08; assay type: physicochemical; settings: buffer
[2] = Chemical stability of the compound assessed as formation of prostaglandin A2 at pH 6.50; assay type: physicochemical; settings: buffer, pH 6.5
[3] = Chemical stability of the compound assessed as formation of prostaglandin A2 at pH 4.53; assay type: physicochemical; settings: buffer
[4] = Chemical stability of the compound assessed as formation of prostaglandin A2 at pH 5.50; assay type: physicochemical; settings: buffer, pH 5.5
[5] = Chemical stability of the compound assessed as formation of prostaglandin A2 at 6.31 x 10^-4 M at pH 3.50 at 25 degC by HPLC analysis; assay type: physicochemical; settings: buffer, pH 3.5, 631 µM
Outline: (§1)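 Ketal incubated at 25 ± 0.5 °C, pH 2.0–6.5, in 0.1 M buffers (HCl, chloroacetic, acetic, succinic, phosphoric) with ionic strength set to 0.10 M by KCl. Initial ketal was 0.25 mg/mL at pH 2.0–3.5 and 0.50 mg/mL at pH 4.5–6.5. Timed aliquots were EtOAc-extracted for HPLC at 263 nm, quantified by peak-area ratios against calibration mixtures, and first-order rate constants fitted.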

[6] = Chemical stability of the compound assessed as half life of formation of prostaglandin A2 at pH 2 at 25 degC by HPLC analysis; assay type: physicochemical; settings: buffer; outline: as §1
[7] = Chemical stability of the compound assessed as formation of prostaglandin A2 at 12.61 x 10^-4 M at pH 4.53 at 25 degC by HPLC analysis; assay type: physicochemical; settings: buffer, pH 4.53, 1261 µM; outline: as §1
[8] = Chemical stability of the compound assessed as formation of prostaglandin A2 at pH 2.99; assay type: physicochemical; settings: buffer
[9] = Chemical stability of the compound assessed as formation of prostaglandin A2 at pH 3.50; assay type: physicochemical; settings: buffer, pH 3.5
[10] = Chemical stability of the compound assessed as formation of prostaglandin E2 at 12.61 x 10^-4 M at pH 6.50 at 25 degC by HPLC analysis; assay type: physicochemical; settings: buffer, pH 6.5, 1261 µM; outline: as §1
[11] = Drug metabolism assessed as disappearance of compound at pH 3.5 at 25 degC by HPLC analysis; assay type: physicochemical; settings: read-out: Drug metabolism; outline: as §1
Rhesus monkey [12] = experiment: Increase of amplitude of uterine contractions in rhesus monkey at 16.87 mg, po administered on 100th day of pregnancy; assay type: functional, organism-based; settings: Macaca mulatta
Outline: (§2)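 Female rhesus monkeys on day 100 of pregnancy received an oral dose of 5.62 or 16.87 mg in 0.1 M THAM buffer, pH 8.5. Uterine contraction frequency and amplitude (mmHg) were recorded through an open-ended catheter in the amniotic cavity and compared with pretreatment activity.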

Rhesus monkey [13] = experiment: Increase of amplitude of uterine contractions in rhesus monkey at 5.62 mg, po administered on 100th day of pregnancy; assay type: functional, Macaca mulatta; outline: as §2
[14] = Chemical stability of the compound assessed as formation of prostaglandin E2 at 12.61 x 10^-4 M at pH 5.50 at 25 degC by HPLC analysis; assay type: physicochemical; settings: buffer, pH 5.5, 1261 µM; outline: as §1
Rhesus monkey [15] = experiment: Increase of uterine contractions in rhesus monkey at 5.62 mg, po administered on 100th day of pregnancy; assay type: functional, organism-based; settings: Macaca mulatta; outline: as §2
[16] = Chemical stability of the compound assessed as half life of formation of prostaglandin E2 at pH 2 at 25 degC by HPLC analysis; assay type: physicochemical; settings: buffer; outline: as §1
[17] = Chemical stability of the compound assessed as formation of prostaglandin E2 at pH 2.08 to 6.50 at 25 degC by HPLC analysis; assay type: physicochemical; settings: buffer; outline: as §1
[18] = Chemical stability of the compound assessed as formation of prostaglandin E2 at 6.31 x 10^-4 M at pH 2.08 at 25 degC by HPLC analysis; assay type: physicochemical; settings: buffer, pH 2.08, 631 µM; outline: as §1
Rhesus monkey [19] = experiment: Increase of uterine contractions in rhesus monkey at 16.87 mg, po administered on 100th day of pregnancy; assay type: functional, organism-based; settings: Macaca mulatta; outline: as §2
[20] = Chemical stability of the compound assessed as formation of prostaglandin E2 at 12.61 x 10^-4 M at pH 4.53 at 25 degC by HPLC analysis; assay type: physicochemical; settings: buffer, pH 4.53, 1261 µM; outline: as §1
[21] = Chemical stability of the compound assessed as formation of prostaglandin E2 at 6.31 x 10^-4 M at pH 2.99 at 25 degC by HPLC analysis; assay type: physicochemical; settings: buffer, pH 2.99, 631 µM; outline: as §1
[22] = Chemical stability of the compound assessed as formation of prostaglandin E2 at 6.31 x 10^-4 M at pH 3.50 at 25 degC by HPLC analysis; assay type: physicochemical; settings: buffer, pH 3.5, 631 µM; outline: as §1
Rhesus monkey [23] = experiment: Increase of uterine motility in rhesus monkey at 5.62 mg, po administered on 100th day of pregnancy; assay type: functional, organism-based; settings: Macaca mulatta; outline: as §2

- K [1]: 5.8 ×10⁻⁷ /s
- K [2]: 5.3 ×10⁻⁷ /s
- K [3]: 3.1 ×10⁻⁷ /s
- K [4]: 4 ×10⁻⁷ /s
- K [5]: 5.8 ×10⁻⁷ /s
- t1/2 [6]: 336 h
- K [7]: 3.36 ×10⁻⁷ /s
- K [8]: 2.8 ×10⁻⁷ /s
- K [9]: 2.3 ×10⁻⁷ /s
Structure (SMILES): CCCCC[C@H](O)/C=C/[C@H]1[C@H](O)CC(=O)[C@@H]1C/C=C\CCCC(=O)O [DINOPROSTONE]

- K [10]: 2.58 ×10⁻⁸ /s
- degraded [11]: 70%
- K [14]: 1.71 ×10⁻⁷ /s
- t1/2 [16]: 1 h
- K [17]: 2.24 ×10⁻² /s/M
- K [18]: 1.93 ×10⁻⁴ /s
- K [20]: 7.61 ×10⁻⁷ /s
- K [21]: 2.29 ×10⁻⁵ /s
- K [22]: 5.78 ×10⁻⁶ /s
Structure (SMILES): CCCCC[C@H](O)/C=C/[C@H]1[C@H](O)CC2(OCCO2)[C@@H]1C/C=C\CCCC(=O)O
- Activity (Rhesus monkey [12]): Active
- Activity (Rhesus monkey [13]): 7 mmHg
- Activity (Rhesus monkey [15]): Active
- Activity (Rhesus monkey [19]): Active
- Activity (Rhesus monkey [23]): Active
